Source: ChEMBL document CHEMBL1146214, “Bioactive cardenolides from the stems and twigs of Nerium oleander” (J Nat Prod, 2007)
pIC50: −log10 of the molar value.

How the values were obtained:
A549 [1] = experiment: Inhibition of induction of ICAM1 expression in human A549 cells in presence of TNFalpha after 1 hr; type: functional, cell-based; details: A549, 1 h
In short: (§1)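 A549 cells (2 × 10⁴ cells/well) were pretreated with a range of compound concentrations for 1 h, then stimulated with IL-1α or TNF-α for 6 h. Surface ICAM-1 was detected with primary and secondary antibodies plus enzyme substrate, read as absorbance at 415 nm. Expression was taken as % of control after subtracting the unstimulated background. IC50 was derived from this, using triplicate cultures.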

A549 [2] = experiment: Inhibition of induction of ICAM1 expression in human A549 cells in presence of IL1-alpha after 1 hr; type: functional, cell-based; details: A549, 1 h; in short: as §1
WI-38 VA13 = experiment: Growth inhibition of human VA13 cells; type: functional, cell-based
In short: (§2)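 Growth inhibition assayed in normal human fibroblasts WI-38, their malignant transformant VA-13, and human liver tumour HepG2 cells; IC50 reported.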

[3] = Reversal of multidrug resistance assessed as effect on calcein accumulation in MDR-human 2780 AD cells at 0.25 ug/ml relative to verapamil; type: functional
In short: (§3)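 Multidrug-resistant 2780AD ovarian cancer cells were incubated with calcein AM plus test compound at 0.25, 2.5 or 25 μg/mL. Cellular calcein accumulation was read by fluorescence and expressed as a percentage of the verapamil response. Values are based on triplicate determinations.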

[4] = Reversal of multidrug resistance assessed as effect on calcein accumulation in MDR-human 2780 AD cells at 2.5 ug/ml relative to control; type: functional
In short: (§4)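 Multidrug-resistant human ovarian cancer 2780AD cells were loaded with calcein AM in the presence of test compound at 0.25, 2.5 or 25 μg/mL. Intracellular calcein, formed by enzymatic hydrolysis, was measured by fluorescence and expressed relative to a no-compound control. Values are means of triplicate determinations.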

A549 [5] = experiment: Viability of human A549 cells by MTT assay after 24 hrs; type: cell-based; details: A549, 24 h
In short: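 A549 cells were exposed to serial compound dilutions for 24 h, and viability was measured by MTT. Viability % was taken as background-corrected absorbance relative to control. IC50 was derived from this, using triplicate cultures.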

[6] = Reversal of multidrug resistance assessed as effect on calcein accumulation in MDR-human 2780 AD cells at 25 ug/ml relative to control; type: functional; in short: as §4
[7] = Reversal of multidrug resistance assessed as effect on calcein accumulation in MDR-human 2780 AD cells at 0.25 ug/ml relative to control; type: functional; in short: as §4
[8] = Growth inhibition of human WI38 cells; type: cell-based; details: WI-38; in short: as §2
[9] = Reversal of multidrug resistance assessed as effect on calcein accumulation in MDR-human 2780 AD cells at 25 ug/ml relative to verapamil; type: functional; in short: as §3
[10] = Reversal of multidrug resistance assessed as effect on calcein accumulation in MDR-human 2780 AD cells at 2.5 ug/ml relative to verapamil; type: functional; in short: as §3
HepG2 = experiment: Growth inhibition of human HepG2 cells; type: functional, cell-based; in short: as §2

| Structure (SMILES) | pIC50 (A549 [1]) | pIC50 (A549 [2]) | pIC50 (WI-38 VA13) | Activity [3] | Activity [4] | pIC50 (A549 [5]) | Activity [6] | Activity [7] | pIC50 [8] | Activity [9] | Activity [10] | pIC50 (HepG2) |
| --- | --- | --- | --- | --- | --- | --- | --- | --- | --- | --- | --- | --- |
| CO[C@@H]1C[C@H](O[C@H]2CC[C@@]3(C)[C@@H](CC[C@@H]4[C@@H]3CC[C@]3(C)[C@@H](C5=CC(=O)OC5)[C@@H](OC(C)=O)C[C@]43O)C2)O[C@H](C)[C@@H]1O | 4.77 | 4.67 | 6.14 | 113% | 126% | < 4.00 | 109% | 105% | 4.64 | 82% | 128% |  |
| CO[C@@H]1C[C@H](O[C@H]2CC[C@@]3(C)[C@H](CC[C@@]45O[C@@]46C[C@H]4O[C@@]4(C4=CC(=O)OC4)[C@@]6(C)CC[C@H]35)C2)O[C@H](C)[C@@H]1O | 4.34 | 4.21 |  |  | 96% | < 4.00 | 97% | 104% | 4.39 |  |  | 4.13 |
| CO[C@@H]1C[C@H](O[C@H]2CC[C@@]3(C)[C@H](CC[C@@H]4[C@@H]3CC[C@]3(C)[C@@H](C5=CC(=O)OC5)[C@@H](OC(C)=O)C[C@]43O)C2)O[C@H](C)[C@@H]1O | 6.51 | 6.29 | 6.77 |  | 77% | < 3.50 | 75% | 67% | 7.05 |  |  | 5.82 |
| CO[C@@H]1C[C@H](O[C@H]2CC[C@@]3(C)[C@H](CC[C@@H]4[C@@H]3CC[C@]3(C)[C@@H](C5=CC(=O)OC5)CC[C@]43O)C2)O[C@H](C)[C@@H]1O | 6.32 | 6.70 | 6.74 |  | 89% | < 3.50 | 96% | 93% | 7.15 |  |  | 5.82 |
| CO[C@@H]1C[C@H](O[C@H]2CC[C@@]3(C)[C@H](CC[C@]4(O)[C@@H]3CC[C@]3(C)[C@@H](C5=CC(=O)OC5)CC[C@@]34O)C2)O[C@H](C)[C@@H]1O | 5.23 | 5.22 | 5.80 |  | 107% | < 4.00 | 112% | 112% | 5.03 |  |  | 5.33 |
| CO[C@@H]1C[C@H](O[C@H]2CC[C@@]3(C)[C@H](CC[C@@]45O[C@@]46CC=C(C4=CC(=O)OC4)[C@@]6(C)CC[C@H]35)C2)O[C@H](C)[C@@H]1O |  | 3.88 |  |  | 89% | < 3.50 | 99% | 88% |  |  |  |  |
| CO[C@H]1C[C@H](O[C@H]2CC[C@@]3(C)[C@H](CC[C@@H]4[C@@H]3CC[C@]3(C)[C@@H](C5=CC(=O)OC5)CC[C@]43O)C2)O[C@H](C)[C@@H]1O | 6.80 | 6.70 | 6.10 |  | 83% | < 4.00 | 86% | 89% | > 7.70 |  |  | 6.85 |
| CC(=O)O[C@H]1C[C@]2(O)[C@@H]3CC[C@@H]4C[C@@H](O)CC[C@]4(C)[C@H]3CC[C@]2(C)[C@H]1C1=CC(=O)OC1 | 6.44 | 6.28 | 6.80 |  | 100% | < 4.00 | 99% | 92% | 5.77 |  |  | 6.70 |
| CO[C@@H]1C[C@H](O[C@H]2CC[C@@]3(C)[C@H](CC[C@@]45O[C@@]46CC[C@H](C4=CC(=O)OC4)[C@@]6(C)CC[C@H]35)C2)O[C@H](C)[C@@H]1O |  | 4.86 | 4.87 |  | 102% | < 3.50 | 112% | 92% | 4.48 |  |  | 4.12 |
| CO[C@H]1C[C@H](O[C@H]2CC[C@@]3(C)[C@H](CC[C@@]45O[C@@]46CC=C(C4=CC(=O)OC4)[C@@]6(C)CC[C@H]35)C2)O[C@H](C)[C@@H]1O | 4.26 | 4.16 | 4.07 |  | 100% | < 4.00 | 102% | 99% | 4.79 |  |  | 4.09 |
| CO[C@H]1C[C@H](O[C@H]2CC[C@@]3(C)[C@H](CC[C@@H]4[C@@H]3CC[C@]3(C)[C@@H](C5=CC(=O)OC5)[C@@H](OC(C)=O)C[C@]43O)C2)O[C@H](C)[C@@H]1O |  | 6.24 | 6.62 |  | 81% | < 3.00 | 91% | 90% | 7.10 |  |  | 6.09 |
| C[C@]12CC[C@H](O)C[C@H]1CC[C@@H]1[C@@H]2CC[C@]2(C)[C@@H](C3=CC(=O)OC3)CC[C@]12O [DIGITOXIGENIN] |  | 6.21 | 5.72 |  | 74% | < 3.50 | 66% | 86% | 4.93 |  |  | 4.74 |
| COc1cccc2c1C(=O)c1c(O)c3c(c(O)c1C2=O)C[C@@](O)(C(=O)CO)C[C@@H]3O[C@H]1C[C@H](N)[C@H](O)[C@H](C)O1 [DOXORUBICIN] |  |  | 6.40 |  |  |  |  |  | 6.15 |  |  | 5.89 |
| CC(=O)O[C@H]1C(=O)[C@@]2(C)[C@H]([C@H](OC(=O)c3ccccc3)[C@]3(O)C[C@H](OC(=O)[C@H](O)[C@@H](NC(=O)c4ccccc4)c4ccccc4)C(C)=C1C3(C)C)[C@]1(OC(C)=O)CO[C@@H]1C[C@@H]2O [PACLITAXEL] |  |  |  |  |  |  |  |  | 7.40 |  |  |  |
